The subject of series [1] is Influenza A virus H3N2. Briefly: Antiviral activity against Influenza A virus H3N2 infected in MDCK cells assessed as inhibition of virus-induced cytopathicity by MTS assay. It counts as functional, organism-based. A general note: Damage to the host cells serves as the signal in cytopathic effect assays.
Series [2] relates to Influenza A virus. In words: Antiviral activity against Influenza A virus H1N1 infected in MDCK cells assessed as inhibition of virus-induced visual cytopathicity. It is filed as functional, organism-based.
Series [3] concerns Influenza A virus. In words: Antiviral activity against Influenza A virus H1N1 infected in MDCK cells assessed as inhibition of virus-induced cytopathicity by MTS assay. It counts as functional, organism-based.
Series [4] deals with Influenza B virus. Briefly: Antiviral activity against Influenza B virus infected in MDCK cells assessed as inhibition of virus-induced visual cytopathicity. It counts as functional, organism-based.
The test system of series [5] is Influenza B virus. Briefly: Antiviral activity against Influenza B virus infected in MDCK cells assessed as inhibition of virus-induced cytopathicity by MTS assay. It counts as functional, organism-based.
For series [6], the system named is Influenza A virus H3N2. Briefly: Antiviral activity against Influenza A virus H3N2 infected in MDCK cells assessed as inhibition of virus-induced visual cytopathicity. It is filed as functional, organism-based.
Series [7] can be described thus: Cytotoxicity against MDCK cells assessed as alteration of cell morphology by microscopic analysis. It counts as cell-based, Canis lupus familiaris. To be noted: dog.
A short description of series [8]: Cytotoxicity against HEL cells assessed as alteration of cell morphology by microscopic analysis. It is filed as cell-based. The note with it: human. The procedure, abridged:
(§1)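 The value is the minimal cytotoxic concentration (MCC), the lowest concentration that causes a microscopically visible change in cell morphology. It was read in the same HEL or Vero cell cultures used for the antiviral tests.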

Series [9] has as its system Human adenovirus 2. In words: Antiviral activity against Adenovirus 2 infected in HEL cells assessed as inhibition of virus-induced cytopathicity. It counts as functional, organism-based. To be noted: Human mastadenovirus C.
Series [10] in a line: Cytotoxicity against African green monkey Vero cells assessed as alteration of cell morphology by microscopic analysis. It is filed as cell-based. The note with it: chlorocebus sabaeus. The essentials: as §1
The test system of series [11] is Coxsackievirus B4. Briefly: Antiviral activity against Coxsackie virus B4 infected in African green monkey Vero cells assessed as inhibition of virus-induced cytopathicity. It is filed as functional, organism-based. To be noted: Enterovirus B.
Series [12] has as its system Mammalian orthoreovirus 1. In words: Antiviral activity against Reovirus-1 infected in human HeLa cells assessed as inhibition of virus-induced cytopathicity. It is filed as functional, organism-based. The note with it: Mammalian orthoreovirus 1, HeLa.
The subject of series [13] is Human respirovirus 3. Briefly: Antiviral activity against Parainfluenza virus 3 infected in human HeLa cells assessed as inhibition of virus-induced cytopathicity. It counts as functional, organism-based. The note with it: Human respirovirus 3, HeLa.
Series [14] has as its system Respiratory syncytial virus. In words: Antiviral activity against Respiratory syncytial virus infected in human HeLa cells assessed as inhibition of virus-induced cytopathicity. It is filed as functional, organism-based.
Series [15] can be described thus: Cytotoxicity against human HeLa cells assessed as alteration of cell morphology by microscopic analysis. It counts as cell-based.
Series [16] deals with Yellow fever virus. In words: Antiviral activity against Yellow fever virus infected in African green monkey Vero cells assessed as inhibition of virus-induced cytopathicity. It is filed as functional, organism-based.
Series [17] has as its system Sindbis virus. Briefly: Antiviral activity against Sindbis Virus infected in African green monkey Vero cells assessed as inhibition of virus-induced cytopathicity. It counts as functional, organism-based.
The test system of series [18] is Human alphaherpesvirus 2. Briefly: Antiviral activity against Herpes simplex virus 2 G infected in HEL cells assessed as inhibition of virus-induced cytopathicity. It counts as functional, organism-based. To be noted: Human alphaherpesvirus 2, strain G.
The subject of series [19] is Human coronavirus 229E. Briefly: Antiviral activity against Human coronavirus 229E infected in HEL cells assessed as inhibition of virus-induced cytopathicity. It is filed as functional, organism-based.
Series [20] has as its system Human alphaherpesvirus 1. In words: Antiviral activity against acyclovir-resistant thymidine kinase deficient Herpes simplex virus 1 KOS infected in HEL cells assessed as inhibition of virus-induced cytopathicity. It is filed as functional, organism-based. The note with it: Human alphaherpesvirus 1, KOS.
In series [21] the test system is Human alphaherpesvirus 3. Briefly: Antiviral activity against thymidine kinase deficient Varicella-Zoster virus infected in HEL cells assessed as reduction in virus plaque formation. It is filed as functional, organism-based. The note with it: Human alphaherpesvirus 3, HEL.
For series [22], the system named is Vesicular stomatitis virus. Briefly: Antiviral activity against Vesicular stomatitis virus infected in human HeLa cells assessed as inhibition of virus-induced cytopathicity. It counts as functional, organism-based.
The subject of series [23] is Punta Toro virus. Briefly: Antiviral activity against Punta Toro virus infected in African green monkey Vero cells assessed as inhibition of virus-induced cytopathicity. It counts as functional, organism-based.
The test system of series [24] is Human alphaherpesvirus 1. In words: Antiviral activity against Herpes simplex virus 1 KOS infected in HEL cells assessed as inhibition of virus-induced cytopathicity. To be noted: Human alphaherpesvirus 1, KOS. It is filed as functional, organism-based.
The test system of series [25] is Vaccinia virus. Briefly: Antiviral activity against Vaccinia virus infected in HEL cells assessed as inhibition of virus-induced cytopathicity. It counts as functional, organism-based. To be noted: Orthopoxvirus vaccinia.
Series [26] has as its system Human betaherpesvirus 5. In words: Antiviral activity against Human cytomegalovirus Davis infected in HEL cells assessed as inhibition of virus-induced cytopathicity. It is filed as functional, organism-based. The note with it: Human betaherpesvirus 5, Davis.
The subject of series [27] is Human alphaherpesvirus 3. In words: Antiviral activity against thymidine kinase expressing Varicella-Zoster virus infected in HEL cells assessed as reduction in virus plaque formation. To be noted: Human alphaherpesvirus 3, HEL. It is filed as functional, organism-based.
Series [28] has as its system Human betaherpesvirus 5. In words: Antiviral activity against Human cytomegalovirus AD169 infected in HEL cells assessed as inhibition of virus-induced cytopathicity. It is filed as functional, organism-based. To be noted: Human betaherpesvirus 5, AD169, HEL.

Drawing on ChEMBL document CHEMBL4118253, “Expedient synthesis and biological evaluation of alkenyl acyclic nucleoside phosphonate prodrugs” (Bioorg Med Chem, 2018), this text covers EC50 and MCC for eight compounds.

Usually EC50 stands for the concentration that produces a half-maximal response.

In the case of `NC12CC3CC(CC(C3)C1)C2` [AMANTADINE], the EC50 was 1.6 µM in series [1]; 1.8 µM in series [2]; 1.4 µM in [3]; above 100 µM in series [4]; above 100 µM in series [5]; 2 µM in series [6]. The MCC in [7] was above 100 µM.
On to `Nc1ccn([C@H]2CC[C@@H](CO)O2)c(=O)n1` [ZALCITABINE], for which the MCC in series [8] was above 250 µM. For the same compound, in [9], the concentration for a half-maximal effect (EC50) is 10 µM.
With `NC(=O)c1ncn([C@@H]2O[C@H](CO)[C@@H](O)[C@H]2O)n1` [RIBAVIRIN], the MCC in series [10] was above 250 µM; in series [15] it was above 250 µM; in series [7], above 100 µM. The EC50 in [11] was above 250 µM; in series [12] it was above 250 µM; in [13] it was 95 µM; in [14], 25 µM; in series [16] it was above 250 µM; in [17], above 250 µM.
In the case of `C/C(=C/CP(=O)(N[C@@H](C)C(=O)OCc1ccccc1)Oc1cccc2c1CCCC2)Cn1cc(C)c(=O)[nH]c1=O` (stereo partly specified), the EC50 was above 100 µM in series [18]; above 100 µM in [19]; above 100 µM in series [20]; 65.1 µM in [21]; above 100 µM in series [1]; above 100 µM in series [22]. The EC50 in series [2], in series [23], in series [11], in [3], in [24] and in series [25] was above 100 µM each time. Also, the EC50 was 76.5 µM in series [26]; above 100 µM in [4]; 17 µM in series [27]; above 100 µM in series [5]; above 100 µM in series [12]; above 100 µM in [13]. In addition, the EC50 in [14], in series [16], in series [17], in [9] and in [6] was above 100 µM in each case. Also, the MCC in [10] is at least 20 µM; in series [8], above 100 µM; in series [15] it was at least 20 µM; in series [7], above 100 µM.
`Nc1nc2c(ncn2COCCO)c(=O)[nH]1` [ACYCLOVIR]: the EC50 is 126 µM in series [20] and above 250 µM in series [25]. For the same compound, in series [8], the MCC fell in the range of 250 to 440 µM.
For `Nc1ccn(C[C@@H](CO)OCP(=O)(O)O)c(=O)n1` [CIDOFOVIR], the results for the EC50 in series [28], in [25] and in series [9] were 1.24 µM, 37 µM and 22 µM, respectively. Besides, the MCC in series [8] was above 250 µM.
On to `Nc1nc2c(ncn2COC(CO)CO)c(=O)[nH]1` [GANCICLOVIR], for which the EC50 is 11.4 µM in series [28], above 100 µM in series [25] and 2.29 µM in series [26]. Besides, the MCC in series [8] is above 100 µM.
Consider `COc1c(C)c2c(c(O)c1C/C=C(\C)CCC(=O)O)C(=O)OC2` [MYCOPHENOLIC ACID], for which the MCC in [10] is above 100 µM. Moreover, the EC50 in series [23] was 6.1 µM; in [11] it was above 100 µM; in series [12], 6.8 µM; in series [13] it was 0.4 µM.
